Assay results from ChEMBL document CHEMBL1155456, “Thiadiazole carbamates: potent inhibitors of lysosomal acid lipase and potential Niemann-Pick type C disease therapeutics” (J Med Chem, 2010).
Active and inactive are the calls of the source.

Assays:
[1] = molecular target: T1, Lysosomal acid lipase/cholesteryl ester hydrolase (Homo sapiens) (UniProt P38571); assay: Inhibition of human LAL at 10 uM after 30 mins by fluorescence assay
T1 sequence (whole entry): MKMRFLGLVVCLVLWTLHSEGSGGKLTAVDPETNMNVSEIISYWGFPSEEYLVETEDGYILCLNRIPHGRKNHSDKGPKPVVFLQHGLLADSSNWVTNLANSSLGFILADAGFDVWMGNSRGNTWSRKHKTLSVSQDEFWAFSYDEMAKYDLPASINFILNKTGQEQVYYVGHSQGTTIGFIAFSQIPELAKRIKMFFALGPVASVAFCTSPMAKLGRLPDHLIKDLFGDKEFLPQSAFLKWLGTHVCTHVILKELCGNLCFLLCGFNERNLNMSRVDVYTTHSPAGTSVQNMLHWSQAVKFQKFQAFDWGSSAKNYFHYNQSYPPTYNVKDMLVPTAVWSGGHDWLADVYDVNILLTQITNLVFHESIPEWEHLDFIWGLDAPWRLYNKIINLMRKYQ

[2] = Cytotoxicity against human GM03123 cells at 10 uM; assay type: cell-based
[3] = Cytotoxicity against human GM05659 cells at 10 uM; assay type: cell-based
[4] = molecular target: T1, Lysosomal acid lipase/cholesteryl ester hydrolase (Homo sapiens); assay: Inhibition of human LAL at 833 nM by fluorescence assay; conditions: TDE = time-dependent effect
Method in brief: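 Purified human LAL pre-incubated with compound at 833 nM for varying times at 37 °C (500 nM final in assay). Reaction started with 125 μM (final) 4-methylumbelliferyl oleate, followed 30 min at 37 °C. Normalized to DMSO control; mean ± SEM of 2 experiments, 12 wells per condition.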

[5] = molecular target: T2, Lysosomal acid lipase/cholesteryl ester hydrolase (Homo sapiens, UniProt P38571); assay: Inhibition of human LAL after 30 mins by fluorescence assay
T2 sequence (P38571 whole entry): T1 sequence (whole entry)
Method in brief: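 Purified recombinant human LAL (1 mU/ml final) with threefold serial compound dilutions in 200 mM sodium acetate pH 5.5, 0.02% Tween-20, 30 min at 37 °C. 125 μM (final) 4-methylumbelliferyl oleate in Triton X-100 added; fluorescence (ex 355/em 450) read after 1 h at 37 °C. IC50 from rectangular-hyperbola fit of normalized activity; mean ± SEM of 3 independent experiments.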

[6] = molecular target: T1, Lysosomal acid lipase/cholesteryl ester hydrolase (Homo sapiens); assay: Inhibition of human LAL assessed as enzyme decarbamoylation rate constant at 10 uM after 30 mins by fluorescence assay
Method in brief: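 Purified human LAL carbamoylated with 10 μM compound for 30 min, then diluted 250× to 40 nM with 125 μM 4-methylumbelliferyl oleate. Run at 37 °C, pH 5.5 acetate buffer with Tween and Triton X-100; fluorescence read every 10 min for 2 h. k3 from linear regression of ln(fraction inhibited) vs time; mean ± SEM of 4 experiments.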

[7] = molecular target: T1, Lysosomal acid lipase/cholesteryl ester hydrolase (Homo sapiens); assay: Inhibition of LAL in human GM05659 cell lysate assessed as reduction in lysosomal storage organelle cholesterol level at 0.1 to 10 uM after 4 days by bicinchoninic acid assay
Method in brief: (§1)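 Human fibroblasts in MEM with 10% FBS, exposed to compound 3–4 days (withdrawal variant: 3 days treatment, then 1 day compound-free). Cells PBS-washed, rinsed in 150 mM sodium acetate pH 5.5, lysed in 1% Triton X-100 for 30 min at 37 °C. 1 mM (final) 4-methylumbelliferyl oleate added; fluorescence activity normalized to protein by bicinchoninic acid assay.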

[8] = molecular target: T1, Lysosomal acid lipase/cholesteryl ester hydrolase (Homo sapiens); assay: Inhibition of LAL in intact human GM05659 cells assessed as increase in neutral lipid accumulation in lysosomal storage organelle at 10 uM after 3 days by lipidTox green staining-based fluorescence microscopy; assay type: cell-based
Method in brief: (§2)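 Fibroblasts in MEM with 10% FBS treated 3 days, stained with filipin or LipidTOX green, imaged by automated fluorescence microscopy. After background correction, integrated thresholded fluorescence within lysosomal storage organelles was normalized to total cell area defined by low-threshold filipin signal.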

[9] = molecular target: T1, Lysosomal acid lipase/cholesteryl ester hydrolase (Homo sapiens); assay: Inhibition of LAL in human GM05659 cell lysate assessed as reduction in lysosomal storage organelle cholesterol level at 0.1 to 10 uM treated for 3 days measured after 1 day of compound withdrawal by bicinchoninic acid assay; method in brief: as §1
[10] = molecular target: T1, Lysosomal acid lipase/cholesteryl ester hydrolase (Homo sapiens); assay: Inhibition of LAL in intact human GM03123 cells assessed as reduction in lysosomal storage organelle cholesterol level at 10 uM after 3 days by filipin LSO assay; assay type: cell-based; method in brief: as §2
[11] = molecular target: T1, Lysosomal acid lipase/cholesteryl ester hydrolase (Homo sapiens); assay: Competitive inhibition of human LAL preincubated for 30 mins by Lineweaver-Burke plot analysis
Method in brief: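 Purified recombinant human LAL pre-incubated with inhibitor 30 min at 37 °C; reaction started with 4-methylumbelliferyl oleate at various concentrations, monitored 45 min. Concentrations are final. Lineweaver-Burk plots fitted by linear regression; two independent experiments, 6–8 wells per treated condition.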

Structure (SMILES) | inhibition [1] | Activity [2] | Activity [3] | also measured
NCCCCCCNC(=O)OCc1ccccc1 | inactive | – | – | –
CC(C(=O)c1ccccc1)c1nsnc1N1CCOCC1 (racemic) | inactive | Non-toxic | Non-toxic | –
Oc1nsnc1N1CCOCC1 | inactive | Non-toxic | Non-toxic | –
Oc1nsnc1N1CCCCC1 | inactive | Non-toxic | Non-toxic | –
COC(=O)C(C)c1nsnc1N1CCOCC1 (racemic) | Active | Non-toxic | Non-toxic | –
Oc1nsnc1N1CCCCCC1 | inactive | Non-toxic | Non-toxic | –
CNC(=O)Oc1ccc2c(c1)[C@]1(C)CCN(C)[C@@H]1N2C | inactive | – | – | –
CC(C)(C)OC(=O)Cc1nsnc1N1CCCCC1 | – | Non-toxic | Non-toxic | –
O=C(Oc1nsnc1N1CCCCCC1)N1CCOCC1 | – | Non-toxic | Non-toxic | inhibition [4]: tde; IC50 [5]: 189 nM; Activity [6]: 0.0042 min⁻¹; inhibition [7]: Active
O=C(Cc1nsnc1N1CCCCC1)N1CCOCC1 | inactive | Non-toxic | Non-toxic | –
O=C(Oc1nsnc1N1CCCCC1)N1CCCCC1 | – | Non-toxic | Non-toxic | inhibition [8]: Active; inhibition [9]: Active; inhibition [4]: tde; IC50 [5]: 152 nM; Activity [6]: 0.001 min⁻¹; inhibition [7]: Active; inhibition [10]: Active
O=C(Cc1nsnc1N1CCOCC1)N1CCOCC1 | inactive | Non-toxic | Non-toxic | –
CC(C)(C)OC(=O)Cc1nsnc1N1CCOCC1 | inactive | Non-toxic | Non-toxic | –
COC(=O)C(CCc1ccccc1)c1nsnc1N1CCOCC1 (racemic) | inactive | Non-toxic | Non-toxic | –
O=C(Oc1nsnc1N1CCCC1)N1CCCCC1 | – | Non-toxic | Non-toxic | inhibition [9]: Active; IC50 [5]: 496 nM; Activity [6]: 0.0007 min⁻¹; inhibition [7]: Active
COC(=O)C(C)(C)c1nsnc1N1CCOCC1 | inactive | Non-toxic | Non-toxic | –
O=C(Oc1nsnc1N1CCOCC1)N1CCCCC1 | – | Non-toxic | Non-toxic | inhibition [4]: tde; IC50 [5]: 424 nM; Activity [6]: 0.0016 min⁻¹; inhibition [7]: Active
Oc1nsnc1N1CCCC1 | inactive | Non-toxic | Non-toxic | –
CC(C)(C)C(=O)Cc1nsnc1N1CCOCC1 | inactive | Non-toxic | Non-toxic | –
CCOC(=O)Cc1nsnc1N1CCOCC1 | inactive | Non-toxic | Non-toxic | –
CN1CCC(OC(=O)Nc2ccc(F)cc2)CC1 | inactive | – | – | –
O=C(Oc1nsnc1N1CCCCC1)N1CCOCC1 | – | Non-toxic | Non-toxic | inhibition [11]: Active; inhibition [4]: tde; IC50 [5]: 68 nM; Activity [6]: 0.003 min⁻¹; inhibition [7]: Active
O=C(Oc1nsnc1N1CCOCC1)N1CCOCC1 | – | Non-toxic | Non-toxic | inhibition [8]: inactive; inhibition [4]: tde; IC50 [5]: 492 nM; Activity [6]: 0.0043 min⁻¹; inhibition [7]: Active; inhibition [10]: inactive
O=C(Oc1nsnc1N1CCCCCC1)N1CCCCC1 | – | Non-toxic | Non-toxic | inhibition [9]: Active; inhibition [4]: tde; IC50 [5]: 300 nM; Activity [6]: 0.0013 min⁻¹; inhibition [7]: Active
COc1ccccc1OCC(CO)OC(N)=O (stereo not given) | inactive | – | – | –
COC(N)=O | inactive | – | – | –
O=C(Oc1nsnc1N1CCCC1)N1CCOCC1 | – | Non-toxic | Non-toxic | inhibition [4]: tde; IC50 [5]: 473 nM; Activity [6]: 0.0037 min⁻¹; inhibition [7]: Active
O=C(Cc1nsnc1N1CCOCC1)c1ccccc1 | inactive | Non-toxic | Non-toxic | –
CN(C)C(=O)Oc1cccc([N+](C)(C)C)c1 | inactive | – | – | –
